Measurements from ChEMBL document CHEMBL5352422, “Development of l-Dopa-containing diketopiperazines as blood-brain barrier shuttle” (Eur J Med Chem, 2022).
Active and inactive are the calls of the source. The rule behind the calls is not given here.

Experiments:
[1] = Cytotoxicity against Primary human whole blood cell at 10 to 500 nM incubated for 24 hrs by LDH assay; format: toxicity, cell-based; settings: 0.5 µM, dose 10-500 nM
Method in brief: (§1)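 Rat fetal cortical neuron or human whole-blood cultures treated 24 h at 37 °C with aqueous compound at 10–500 nM. LDH released into 100 µL of medium measured by kit as the rate of NAD+ reduction (lactate to pyruvate), absorbance increase at 490 nm. Mitomycin C 10^-7 M as positive control; four independent experiments.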

[2] = Induction of DNA damage in Primary human whole blood cell assessed as total DNA damage score at 10 nM incubated for 24 hrs by Comet assay (reference value: 35.4 to 77.9); format: functional
[3] = Stability of the compound in phosphate buffer assessed as chemical hydrolysis by measuring half life at pH 7.4; format: physicochemical
Method in brief: (§2)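 Chemical hydrolysis at 37 °C in hydrochloric acid buffer pH 1.2 or phosphate buffer pH 7.4. Remaining compound followed by HPLC with UV detection. t1/2 and k_obs are means of three experiments ± SD.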

[4] = Induction of DNA damage in rat Cerebral cortex cell assessed as 8-OH-dG adducts formation at 10 nM incubated for 24 hrs by Comet assay (reference value: 0.14 to 1.92 pg/ml); format: functional, Cerebral cortex neuron
[5] = Antioxidant activity against Primary human whole blood cell assessed as H2O2 equivalent of total oxidative stress at 100 nM incubated for 24 hrs (0.6 to 1.9 micromolequiv/L); format: functional
[6] = Induction of DNA damage in rat Cerebral cortex cell assessed as 8-OH-dG adducts formation at 250 nM incubated for 24 hrs by […] (reference value: 0.14 to 1.92 pg/ml); format: functional, Cerebral cortex neuron
[7] = system: PC-12; experiment: Inhibition of MPP+ induced GSH level in rat PC-12 cells at 100 nM preincubated with compound for 24 hrs followed by MPP+ treatment for 24 hrs by DTNB reagent based analysis; format: functional, cell-based; settings: time 48.0 hrs
[8] = Antioxidant activity against rat Cerebral cortex cell assessed as H2O2 equivalent of total oxidative stress at 10 nM incubated for 24 hrs (0.7 to 2.3 micromolequiv/L); format: functional, Cerebral cortex neuron
[9] = Induction of DNA damage in Primary human whole blood cell assessed as 8-OH-dG adducts formation at 50 nM incubated for 24 hrs by […] (reference value: 0.12 to 2.21 pg/ml); format: functional
[10] = Stability of the compound in phosphate buffer assessed as chemical hydrolysis by measuring observed rate constant at pH 7.4; format: physicochemical; method in brief: as §2
[11] = Stability of the compound in stimulated gastric fluid at 40 mg/ml pepsin by measuring observed rate constant measured upto 60 mins by HPLC analysis; format: ADME; settings: simulated gi fluid, 1 h
Method in brief: (§3)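 USP simulated gastric fluid containing pepsin, preheated, in a 37 °C shaking water bath. Samples at 0, 15, 30 and 60 min were deproteinized with ice-cold acetonitrile containing 0.5% formic acid, centrifuged at 4 °C, filtered and analyzed by HPLC. Means of three experiments.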

[12] = Stability of the compound in stimulated gastric fluid at 10 mg/ml pepsin by measuring observed rate constant measured upto 60 mins by HPLC analysis; format: ADME; settings: simulated gi fluid, 1 h; method in brief: as §3
[13] = Genotoxicity in human Lymphocyte assessed as sister chromatid exchange measured per cells at 250 nM incubated for 72 hrs giemsa staining based fluorescence method (reference value: 6.6 to 14.3); format: toxicity, cell-based; settings: 0.25 µM
[14] = Antioxidant activity against rat Cerebral cortex cell assessed as H2O2 equivalent of total oxidative stress at 250 nM incubated for 24 hrs (0.7 to 2.3 micromolequiv/L); format: functional, Cerebral cortex neuron
[15] = Genotoxicity in human Lymphocyte assessed as sister chromatid exchange measured per cells at 50 nM incubated for 72 hrs giemsa staining based fluorescence method (reference value: 6.6 to 14.3); format: toxicity, cell-based; settings: 0.05 µM
[16] = Antioxidant activity against rat Cerebral cortex cell assessed as trolox equivalent of total antioxidant capacity at 250 nM incubated for 24 hrs (14.7 to 27.5 mmolequiv/L ); format: functional, Cerebral cortex neuron
[17] = Induction of DNA damage in Primary human whole blood cell assessed as 8-OH-dG adducts formation at 100 nM incubated for 24 hrs by […] (reference value: 0.12 to 2.21 pg/ml); format: functional
[18] = Apparent permeability of the compound across apical side to basolateral side in human Caco-2 cells measured upto 180 mins by HPLC analysis; format: ADME, cell-based
[19] = Stability of the compound in hydrochloric acid buffer assessed as chemical hydrolysis by measuring observed rate constant at pH 1.2; format: physicochemical; method in brief: as §2
[20] = Genotoxicity in human Lymphocyte assessed as micronuclei formation measured per 1000 cells at 500 nM incubated for 72 hrs giemsa staining based analysis (reference value: 4.5 to 17.9); format: toxicity, cell-based; settings: 0.5 µM
Method in brief: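 Human whole-blood lymphocyte cultures with phytohemagglutinin, incubated with compound for 72 h at 37 °C. Cytochalasin B added at 44 h. Cells fixed in ice-cold methanol/acetic acid 1:1, cytospun, Giemsa-stained. At least 1000 binucleated lymphocytes per concentration scored for micronuclei by one observer.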

[21] = Antioxidant activity against Primary human whole blood cell assessed as trolox equivalent of total antioxidant capacity at 250 nM incubated for 24 hrs (19.3 to 32.5 mmolequiv/L ); format: functional
[22] = Induction of DNA damage in Primary human whole blood cell assessed as 8-OH-dG adducts formation at 250 nM incubated for 24 hrs by […] (reference value: 0.12 to 2.21 pg/ml); format: functional
[23] = system: PC-12; experiment: Inhibition of MPP+ induced ROS production in rat PC-12 cells at 100 nM preincubated with compound for 24 hrs followed by MPP+ treatment for 24 hrs by DCFH-DA staining based fluorescence method; settings: time 48.0 hrs
[24] = Cytotoxicity against rat Cerebral cortex cell at 10 to 500 nM incubated for 24 hrs by LDH assay; format: toxicity, cell-based; settings: cerebral cortex neuron, 0.5 µM, dose 10-500 nM; method in brief: as §1
[25] = Cytotoxicity against Primary human whole blood cell at 10 to 500 nM incubated for 24 hrs by MTT assay; format: toxicity, cell-based; settings: 0.5 µM, dose 10-500 nM
Method in brief: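 Primary cultures (rat fetal cortical neurons; human whole-blood cultures with phytohemagglutinin) exposed to aqueous compound at 10–500 nM for 24 h at 37 °C. Then incubated with 0.7 mg/mL MTT for 30 min at 37 °C, formazan extracted with isopropanol/formic acid 95:5, read at 560 nm. Control formazan = 100% viability. Mitomycin C 10^-7 M as positive control; n = 4.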

[26] = Induction of DNA damage in Primary human whole blood cell assessed as total DNA damage score at 50 nM incubated for 24 hrs by Comet assay (reference value: 35.4 to 77.9); format: functional
[27] = Induction of DNA damage in rat Cerebral cortex cell assessed as total DNA damage score at 100 nM incubated for 24 hrs by Comet assay (reference value: 36.8 to 89.2); format: functional, Cerebral cortex neuron
[28] = Induction of DNA damage in Primary human whole blood cell assessed as 8-OH-dG adducts formation at 10 nM incubated for 24 hrs by […] (reference value: 0.12 to 2.21 pg/ml); format: functional
[29] = Induction of DNA damage in rat Cerebral cortex cell assessed as total DNA damage score at 250 nM incubated for 24 hrs by Comet assay (reference value: 36.8 to 89.2); format: functional, Cerebral cortex neuron

Structure (SMILES) | Activity [1] | Activity [2] | half-life [3] | Activity [4] | Activity [5] | Activity [6] | inhibition [7] | Activity [8] | Activity [9] | Kobs [10] | Kobs [11] | Kobs [12] | Activity [13] | Activity [14] | Activity [15] | Activity [16] | Activity [17] | Papp A→B at 3 h [18] | Kobs [19] | Activity [20] | also measured
C=CCSC[C@H]1NC(=O)[C@H](Cc2ccc(OC(C)=O)c(OC(C)=O)c2)NC1=O | Non-Toxic | 35 | 30.9 h | 0.14 pg/mL | 0.7 umolequiv/L | 0.15 pg/mL | inactive | 0.7 umolequiv/L | 0.12 pg/mL | 0.022 h⁻¹ | 0.031 h⁻¹ | 0.029 h⁻¹ | 7.1 | 0.7 umolequiv/L | 6.7 | 14.7 mmolequiv/L | 0.12 pg/mL | 7.5 ×10⁻⁶ cm/s | 0.037 h⁻¹ | 5.2 | Activity [21]: 18.8 mmolequiv/L; Activity [22]: 0.12 pg/mL; inhibition [23]: Active; Activity [24]: Non-Toxic; Activity [25]: Non-Toxic; Activity [26]: 35.7; Activity [27]: 37.1; Activity [28]: 0.12 pg/mL; Activity [29]: 37.4
C#CCSC[C@H]1NC(=O)[C@H](Cc2ccc(OC(C)=O)c(OC(C)=O)c2)NC1=O | Non-Toxic | 36 | 47.5 h | 0.14 pg/mL | 0.6 umolequiv/L | 0.14 pg/mL | Active | 0.7 umolequiv/L | 0.11 pg/mL | 0.015 h⁻¹ | 0.012 h⁻¹ | 0.008 h⁻¹ | 7.1 | 0.6 umolequiv/L | 6.8 | 15.4 mmolequiv/L | 0.12 pg/mL | 17.4 ×10⁻⁶ cm/s | 0.005 h⁻¹ | 5.1 | Activity [21]: 19.8 mmolequiv/L; Activity [22]: 0.13 pg/mL; inhibition [23]: Active; Activity [24]: Non-Toxic; Activity [25]: Non-Toxic; Activity [26]: 35.8; Activity [27]: 37.8; Activity [28]: 0.12 pg/mL; Activity [29]: 37.6
